ChEMBL document CHEMBL1255347, “Multiclonal outbreak of Klebsiella pneumoniae producing extended-spectrum beta-lactamase CTX-M-2 and novel variant CTX-M-59 in a neonatal intensive care unit in Brazil” (2008)

tested on: Klebsiella pneumoniae; assay: Antimicrobial activity against SHV-5 producing Klebsiella pneumoniae transconjugants/transformants with PFGE pulsotype D by Etest in presence of clavulanic acid; format: functional
Summary of the method: (§1)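 The recipient was E. coli XL1-Blue Rifr NAr. Plasmids moved by broth mating, with transconjugants selected on LB agar containing ampicillin, rifampin and nalidixic acid, each at 50 μg/ml. Where mating failed, alkaline-lysis plasmid extracts were electroporated and selected on ampicillin 50 μg/ml. β-lactam MICs were read by Etest, with and without clavulanic acid.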

Question: How did the MIC turn out when `CO/N=C(\C(=O)N[C@@H]1C(=O)N2C(C(=O)O)=C(COC(C)=O)CS[C@H]12)c1csc(N)n1` [CEFOTAXIME] was run?
Answer: 0.47 µg/mL

tested on: Klebsiella pneumoniae; assay: Antimicrobial activity against CTX-M-59 and TEM-1 producing Klebsiella pneumoniae transconjugants/transformants with PFGE pulsotype E by Etest in presence of clavulanic acid; format: functional; summary of the method: as §1

Question: For `CO/N=C(\C(=O)N[C@@H]1C(=O)N2C(C(=O)O)=C(COC(C)=O)CS[C@H]12)c1csc(N)n1` [CEFOTAXIME], which MIC is on record?
Answer: 0.25 µg/mL

tested on: Klebsiella pneumoniae; assay: Antimicrobial activity against CTX-M-2 and TEM-1 producing Klebsiella pneumoniae transconjugants/transformants with PFGE pulsotype F by Etest in presence of clavulanic acid; format: functional; summary of the method: as §1

Question: Which MIC does the source give for `CO/N=C(\C(=O)N[C@@H]1C(=O)N2C(C(=O)O)=C(COC(C)=O)CS[C@H]12)c1csc(N)n1` [CEFOTAXIME] here?
Answer: 0.125 µg/mL

tested on: Klebsiella pneumoniae; assay: Antimicrobial activity against CTX-M-59 and TEM-1 producing Klebsiella pneumoniae transconjugants/transformants with PFGE pulsotype G by Etest in presence of clavulanic acid; format: functional; summary of the method: as §1

Question: Which MIC does the source give for `CO/N=C(\C(=O)N[C@@H]1C(=O)N2C(C(=O)O)=C(COC(C)=O)CS[C@H]12)c1csc(N)n1` [CEFOTAXIME] here?
Answer: 0.19 µg/mL

tested on: Klebsiella pneumoniae; assay: Antimicrobial activity against CTX-M-2 and TEM-1 producing Klebsiella pneumoniae transconjugants/transformants with PFGE pulsotype H by Etest in presence of clavulanic acid; format: functional

Question: With `CO/N=C(\C(=O)N[C@@H]1C(=O)N2C(C(=O)O)=C(COC(C)=O)CS[C@H]12)c1csc(N)n1` [CEFOTAXIME] as the compound, how does the MIC read?
Answer: 0.94 µg/mL

tested on: Klebsiella pneumoniae; assay: Antimicrobial activity against CTX-M-2 and TEM-1 producing Klebsiella pneumoniae transconjugants/transformants with PFGE pulsotype I by Etest in presence of clavulanic acid; format: functional; summary of the method: as §1

Question: For `CO/N=C(\C(=O)N[C@@H]1C(=O)N2C(C(=O)O)=C(COC(C)=O)CS[C@H]12)c1csc(N)n1` [CEFOTAXIME], which MIC is on record?
Answer: 0.125 µg/mL

tested on: Klebsiella pneumoniae; assay: Antimicrobial activity against CTX-M-2 and TEM-1 producing Klebsiella pneumoniae transconjugants/transformants with PFGE pulsotype J by Etest in presence of clavulanic acid; format: functional; summary of the method: as §1

Question: Which MIC does the source give for `CO/N=C(\C(=O)N[C@@H]1C(=O)N2C(C(=O)O)=C(COC(C)=O)CS[C@H]12)c1csc(N)n1` [CEFOTAXIME] here?
Answer: 0.125 µg/mL

tested on: Klebsiella pneumoniae; assay: Antimicrobial activity against CTX-M-2 producing Klebsiella pneumoniae with PFGE pulsotype A by Etest in presence of clavulanic acid; format: functional
Summary of the method: (§2)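 Clinical K. pneumoniae isolates from a neonatal ICU outbreak near São Paulo were typed by XbaI PFGE using Tenover criteria. Cultures were grown in LB broth at 37°C. Etest MICs followed the manufacturer's instructions, with cefotaxime and ceftazidime each tested with and without clavulanic acid.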

Question: `CO/N=C(\C(=O)N[C@@H]1C(=O)N2C(C(=O)O)=C(COC(C)=O)CS[C@H]12)c1csc(N)n1` [CEFOTAXIME] was tested. Which MIC did it give?
Answer: 0.094 µg/mL

tested on: Klebsiella pneumoniae; assay: Antimicrobial activity against CTX-M-2 producing Klebsiella pneumoniae with PFGE pulsotype B by Etest in presence of clavulanic acid; format: functional; summary of the method: as §2

Question: Which MIC does the source give for `CO/N=C(\C(=O)N[C@@H]1C(=O)N2C(C(=O)O)=C(COC(C)=O)CS[C@H]12)c1csc(N)n1` [CEFOTAXIME] here?
Answer: 0.094 µg/mL

tested on: Klebsiella pneumoniae; assay: Antimicrobial activity against CTX-M-59 producing Klebsiella pneumoniae with PFGE pulsotype C by Etest in presence of clavulanic acid; format: functional; summary of the method: as §2

Question: For `CO/N=C(\C(=O)N[C@@H]1C(=O)N2C(C(=O)O)=C(COC(C)=O)CS[C@H]12)c1csc(N)n1` [CEFOTAXIME], which MIC is on record?
Answer: 0.094 µg/mL

tested on: Klebsiella pneumoniae; assay: Antimicrobial activity against SHV-5 producing Klebsiella pneumoniae with PFGE pulsotype D by Etest in presence of clavulanic acid; format: functional

Question: Which MIC does the source give for `CO/N=C(\C(=O)N[C@@H]1C(=O)N2C(C(=O)O)=C(COC(C)=O)CS[C@H]12)c1csc(N)n1` [CEFOTAXIME] here?
Answer: 0.047 µg/mL

tested on: Klebsiella pneumoniae; assay: Antimicrobial activity against CTX-M-59 producing Klebsiella pneumoniae with PFGE pulsotype E by Etest in presence of clavulanic acid; format: functional
Summary of the method: (§3)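 MICs were determined by Etest strips following the manufacturer's instructions, using cefotaxime and ceftazidime each combined with clavulanic acid. The test strains were clinical NICU outbreak isolates confirmed as ESBL producers by disk diffusion. Pulsotypes were assigned by XbaI PFGE using Tenover relatedness criteria. Cultures were routinely grown in LB broth at 37°C.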

Question: For `CO/N=C(\C(=O)N[C@@H]1C(=O)N2C(C(=O)O)=C(COC(C)=O)CS[C@H]12)c1csc(N)n1` [CEFOTAXIME], which MIC is on record?
Answer: 0.125 µg/mL

tested on: Klebsiella pneumoniae; assay: Antimicrobial activity against CTX-M-2 producing Klebsiella pneumoniae with PFGE pulsotype F by Etest in presence of clavulanic acid; format: functional; summary of the method: as §2

Question: Which MIC does the source give for `CO/N=C(\C(=O)N[C@@H]1C(=O)N2C(C(=O)O)=C(COC(C)=O)CS[C@H]12)c1csc(N)n1` [CEFOTAXIME] here?
Answer: 0.094 µg/mL

tested on: Klebsiella pneumoniae; assay: Antimicrobial activity against CTX-M-59 producing Klebsiella pneumoniae with PFGE pulsotype G by Etest in presence of clavulanic acid; format: functional; summary of the method: as §3

Question: `CO/N=C(\C(=O)N[C@@H]1C(=O)N2C(C(=O)O)=C(COC(C)=O)CS[C@H]12)c1csc(N)n1` [CEFOTAXIME] was tested. Which MIC did it give?
Answer: 0.5 µg/mL

tested on: Klebsiella pneumoniae; assay: Antimicrobial activity against CTX-M-2 producing Klebsiella pneumoniae with PFGE pulsotype H by Etest in presence of clavulanic acid; format: functional
Summary of the method: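 Etest strips used per manufacturer's instructions to read MICs of cefotaxime and ceftazidime, each with clavulanic acid, on clinical NICU K. pneumoniae outbreak isolates. Isolates were typed by XbaI PFGE using Tenover criteria and routinely grown in LB broth at 37°C.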

Question: Which MIC does the source give for `CO/N=C(\C(=O)N[C@@H]1C(=O)N2C(C(=O)O)=C(COC(C)=O)CS[C@H]12)c1csc(N)n1` [CEFOTAXIME] here?
Answer: 1 µg/mL

tested on: Klebsiella pneumoniae; assay: Antimicrobial activity against CTX-M-2 producing Klebsiella pneumoniae with PFGE pulsotype I by Etest in presence of clavulanic acid; format: functional; summary of the method: as §2

Question: How did the MIC turn out when `CO/N=C(\C(=O)N[C@@H]1C(=O)N2C(C(=O)O)=C(COC(C)=O)CS[C@H]12)c1csc(N)n1` [CEFOTAXIME] was run?
Answer: 0.094 µg/mL

tested on: Klebsiella pneumoniae; assay: Antimicrobial activity against CTX-M-2 producing Klebsiella pneumoniae with PFGE pulsotype J by Etest in presence of clavulanic acid; format: functional; summary of the method: as §2

Question: For `CO/N=C(\C(=O)N[C@@H]1C(=O)N2C(C(=O)O)=C(COC(C)=O)CS[C@H]12)c1csc(N)n1` [CEFOTAXIME], which MIC is on record?
Answer: 0.094 µg/mL

tested on: Escherichia coli; assay: Antimicrobial activity against CTX-M-2 and TEM-1 producing Escherichia coli transconjugants/transformants with PFGE pulsotype A by Etest in presence of clavulanic acid

Question: With `CO/N=C(\C(=O)N[C@@H]1C(=O)N2C(C(=O)O)=C(COC(C)=O)CS[C@H]12)c1csc(N)n1` [CEFOTAXIME] as the compound, how does the MIC read?
Answer: 0.094 µg/mL
